ChEMBL document CHEMBL1138107, “Novel non-nucleobase inhibitors of Staphylococcus aureus DNA polymerase IIIC” (Bioorg Med Chem Lett, 2006)
pIC50: −log10 of the molar value. ≈ marks a conversion by molar mass, not a printed value. Calls of active or inactive are those of the source. The calls are words filed in the database; no cut-off is given here.

Assays:
[1] = target: T1, DNA polymerase III PolC-type (Staphylococcus aureus) (UniProt P0C1P9); assay: Inhibition of DNA polymerase3C from Staphylococcus aureus at 100 uM
T1 sequence (whole entry): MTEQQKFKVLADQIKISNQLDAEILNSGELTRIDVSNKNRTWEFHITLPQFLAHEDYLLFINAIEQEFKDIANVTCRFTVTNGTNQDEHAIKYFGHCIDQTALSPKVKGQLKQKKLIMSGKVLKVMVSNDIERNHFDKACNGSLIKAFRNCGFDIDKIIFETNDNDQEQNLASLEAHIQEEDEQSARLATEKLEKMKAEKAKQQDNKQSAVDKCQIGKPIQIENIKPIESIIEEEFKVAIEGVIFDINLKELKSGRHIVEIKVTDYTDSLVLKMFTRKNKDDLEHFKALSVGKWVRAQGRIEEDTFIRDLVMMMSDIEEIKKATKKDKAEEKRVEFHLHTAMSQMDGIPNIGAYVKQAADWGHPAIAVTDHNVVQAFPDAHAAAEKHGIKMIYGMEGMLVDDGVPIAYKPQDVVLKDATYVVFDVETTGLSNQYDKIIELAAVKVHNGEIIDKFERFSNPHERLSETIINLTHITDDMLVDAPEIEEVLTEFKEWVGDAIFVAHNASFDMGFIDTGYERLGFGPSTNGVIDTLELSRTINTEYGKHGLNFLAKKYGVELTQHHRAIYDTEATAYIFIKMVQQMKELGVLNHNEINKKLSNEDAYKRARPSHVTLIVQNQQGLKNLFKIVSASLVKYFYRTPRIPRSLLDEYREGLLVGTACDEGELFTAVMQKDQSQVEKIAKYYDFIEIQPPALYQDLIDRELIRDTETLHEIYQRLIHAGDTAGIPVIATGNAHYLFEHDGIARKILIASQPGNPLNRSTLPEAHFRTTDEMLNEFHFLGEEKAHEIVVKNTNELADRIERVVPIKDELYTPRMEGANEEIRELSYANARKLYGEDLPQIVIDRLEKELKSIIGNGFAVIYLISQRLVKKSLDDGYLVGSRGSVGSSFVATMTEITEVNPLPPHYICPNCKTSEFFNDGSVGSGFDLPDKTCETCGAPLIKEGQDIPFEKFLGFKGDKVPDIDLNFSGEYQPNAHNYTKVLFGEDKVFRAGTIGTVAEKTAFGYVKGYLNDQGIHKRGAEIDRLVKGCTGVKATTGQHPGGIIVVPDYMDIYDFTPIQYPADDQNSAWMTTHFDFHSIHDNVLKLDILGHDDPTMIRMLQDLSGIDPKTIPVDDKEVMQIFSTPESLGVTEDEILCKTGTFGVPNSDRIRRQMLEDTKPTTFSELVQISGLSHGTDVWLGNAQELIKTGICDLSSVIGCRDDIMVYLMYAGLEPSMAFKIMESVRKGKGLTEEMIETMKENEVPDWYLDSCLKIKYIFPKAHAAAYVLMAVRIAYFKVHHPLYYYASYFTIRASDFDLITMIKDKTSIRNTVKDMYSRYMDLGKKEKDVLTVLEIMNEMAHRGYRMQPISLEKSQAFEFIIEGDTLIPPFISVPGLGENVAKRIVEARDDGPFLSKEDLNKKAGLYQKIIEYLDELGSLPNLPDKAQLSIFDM
In short: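 PolC oligonucleotide-primed incorporation of [³H]dTTP was run with 125 ng purified enzyme for 30 min at 37 °C. It was quenched with EDTA, filter-bound on DE81 and counted by liquid scintillation. Compounds were screened in triplicate at 10, 50 and 100.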

Hepatocyte [2] = assay: Cytotoxicity against human hepatocytes by measure of ATP production at 50 uM; assay type: functional, cell-based
In short: (§1)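 Cryopreserved primary human hepatocytes (1 × 10⁴/well) in Krebs–Henseleit buffer were incubated with compound at 100, 50, 25 and 12.5 for 2 h at 37 °C under 5% CO₂. ATP content was then measured by luminescence after adding luciferin and luciferase.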

[3] = target: T2, DNA polymerase III PolC-type (Staphylococcus aureus, UniProt P0C1P9); assay: Inhibition of DNA polymerase3C from Staphylococcus aureus
T2 sequence (P0C1P9 whole entry): T1 sequence (whole entry)
In short: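 Purified PolC (125 ng) started the reaction with a double-stranded oligonucleotide substrate, dATP, dCTP, low dGTP and [³H]dTTP (1 Ci/mmol) in Tris-HCl pH 7.5 buffer with glycerol, EDTA, DTT, IgG and 8 mM MgCl₂. Incubation was 30 min at 37 °C, stopped with 20 mM EDTA, then spotted on DE81 filters, washed and counted by scintillation. IC50 came from a 12-point, roughly 2-fold serial dilution, run in triplicate.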

HeLa = assay: Cytotoxicity against HeLa cell line by MTS assay; assay type: functional, cell-based; conditions: Homo sapiens
In short: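 HeLa cells (2 × 10⁴/well) in DMEM with 1% bovine growth serum were exposed to compound at 100, 50, 25 and 12.5 for 18 h at 37 °C under 5% CO₂. Viability was read as MTS reduction to formazan, by absorbance at 490 nm.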

Staphylococcus aureus = assay: Antimicrobial activity against Staphylococcus aureus (RN4220); assay type: functional; conditions: read-out: MIC
Hepatocyte [4] = assay: Decrease in ATP productions in human hepatocytes at 100 uM; assay type: functional, cell-based; in short: as §1

Compound | inhibition [1] | Activity (Hepatocyte [2]) | pIC50 [3] | Activity (HeLa) | MIC (Staphylococcus aureus) | Activity (Hepatocyte [4])
Oc1nc(Nc2ccc3c(c2)CCC3)nc(O)c1CCCOc1ccccc1 | 74% | Toxic | 5.40 | Not toxic | 8 µg/mL (≈ 21.2 µM) | 
Oc1nc(Nc2ccc3c(c2)CCC3)nc(O)c1CCCc1ccccc1 | 75% |  |  | Not toxic | 8 µg/mL (≈ 22.1 µM) | Active
C=CCc1c(O)nc(Nc2ccc(C)c(CC)c2)nc1O | 90% |  |  | Not toxic | 8 µg/mL (≈ 28 µM) | Active
